The record followed here is ChEMBL document CHEMBL1287649, “Synthesis and anti-tubercular and antimicrobial activities of some 2r,4c-diaryl-3-azabicyclo[3.3.1]nonan-9-one N-isonicotinoylhydrazone derivatives” (2010).

Values after ≈ are worked out from the molar mass of the structure shown. Active and inactive are the calls of the source.

In test [1] the test system is Candida albicans. Kind of test: Antifungal activity against Candida albicans-51 NCIM C27 after 72 to 96 hrs by twofold serial dilution method. It is filed as functional. In short, it runs like this: (§1)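 Two-fold serial dilution in Sabouraud dextrose broth; compounds from 1 mg mL^-1 DMSO stocks, 0.2 mL into 1.8 mL seeded broth, then six serial dilutions. Spores from 24-h to 7-day Sabouraud agar slants, final 1.1–1.5 × 10² cfu mL^-1, pH 7.4 ± 0.2. Incubated at 28 ± 1 °C. MIC read visually after 72–96 h. Seeded-broth and solvent controls included.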

Test [2] deals with Candida albicans. In words: Antifungal activity against Candida albicans-6 NCIM C27 after 72 to 96 hrs by twofold serial dilution method. Format: functional. In short, it runs like this: as §1
In a further test the test system is Aspergillus niger. In words: Antifungal activity against Aspergillus niger NCIM 590 after 72 to 96 hrs by twofold serial dilution method. Format: functional. In short, it runs like this: as §1
Test [3] has as its system Pseudomonas aeruginosa. Kind of test: Antibacterial activity against Pseudomonas aeruginosa NCIM 2035 after 24 hrs by twofold serial dilution method. To be noted: NCIM 2035, 24 h. It is filed as functional. In short, it runs like this: (§2)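 Two-fold serial dilution in nutrient broth; compounds from 1 mg mL^-1 DMSO stocks, 0.2 mL into 1.8 mL seeded broth, then six serial dilutions. Inoculum from 24-h nutrient agar cultures grown at 37 ± 1 °C, final 10⁵ cfu mL^-1, pH 7.4 ± 0.2. Incubated at 37 ± 1 °C. MIC read visually after 24 h. Seeded-broth and solvent controls included.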

Test [4] relates to Bacillus subtilis. In words: Antibacterial activity against Bacillus subtilis NCIM 2439 after 24 hrs by twofold serial dilution method. Format: functional. To be noted: NCIM 2439, 24 h. The procedure, abridged:
as §2

In test [5] the test system is Escherichia coli. Kind of test: Antibacterial activity against Escherichia coli NCIM 2345 after 24 hrs by twofold serial dilution method. The conditions noted are these: NCIM 2345, 24 h. Format: functional. In short, it runs like this:
as §2

In test [6] the test system is Klebsiella pneumoniae. Kind of test: Antibacterial activity against Klebsiella pneumoniae at 200 ug/ml after 24 hrs by twofold serial dilution method. It is filed as functional, organism-based.
Test [7] relates to Mycobacterium tuberculosis. In words: Antitubercular activity against Mycobacterium tuberculosis H37Rv ATCC 27294 assessed as reduction of relative light unit at 1 ug/ml after 72 hrs by luciferase reporter phage assay relative to control. The arrangement: scale not given: the % may be the effect or the level left. It is filed as functional, H37Rv ATTC 27294. The procedure, abridged: (§3)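 Luciferase reporter phage assay. Luminescence (RLU) integrated for 10 s on a luminometer, in duplicate per sample and averaged. Percent RLU reduction calculated against untreated control. Run repeated if the control mean RLU was below 1000.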

The test system of test [8] is Aspergillus flavus. Kind of test: Antifungal activity against Aspergillus flavus NCIM 539 after 72 to 96 hrs by twofold serial dilution method. It is filed as functional. The procedure, abridged:
as §1

For the next test, the system named is Staphylococcus aureus. Kind of test: Antibacterial activity against Staphylococcus aureus NCIM 2492 after 24 hrs by twofold serial dilution method. It is filed as functional. The conditions noted are these: NCIM 2492, 24 h. In short, it runs like this: as §2
Test [9] has as its system Mycobacterium tuberculosis. Kind of test: Antitubercular activity against Mycobacterium tuberculosis H37Rv ATCC 27294 assessed as reduction of relative light unit at 2 ug/ml after 72 hrs by luciferase reporter phage assay relative to control. Format: functional, H37Rv ATTC 27294. Set-up: scale not given: the % may be the effect or the level left. The procedure, abridged: as §3
(Reporter assays use an easily measured gene product as a stand-in for the process of interest.)

Test [10] deals with Candida albicans. Kind of test: Antifungal activity against Candida albicans NCIM C27 after 72 to 96 hrs by twofold serial dilution method. It is filed as functional. The procedure, abridged: as §1
The subject of test [11] is Pseudomonas aeruginosa. In words: Antibacterial activity against Pseudomonas aeruginosa NCIM 2035 at 200 ug/ml after 24 hrs by twofold serial dilution method. It is filed as functional, organism-based.
Test [12] deals with Klebsiella pneumoniae. In words: Antibacterial activity against Klebsiella pneumoniae after 24 hrs by twofold serial dilution method. Format: functional. The procedure, abridged:
as §2

Test [13] relates to Candida albicans. In words: Antifungal activity against Candida albicans-6 NCIM C27 at 200 ug/ml after 72 to 96 hrs by twofold serial dilution method. Format: functional, organism-based.
The test system of test [14] is Aspergillus flavus. Kind of test: Antifungal activity against Aspergillus flavus NCIM 539 at 200 ug/ml after 72 to 96 hrs by twofold serial dilution method. Format: functional, organism-based.
For test [15], the system named is Bacillus subtilis. Kind of test: Antibacterial activity against Bacillus subtilis NCIM 2439 at 200 ug/ml after 24 hrs by twofold serial dilution method. It is filed as functional, organism-based.
The test system of test [16] is Escherichia coli. Kind of test: Antibacterial activity against Escherichia coli NCIM 2345 at 200 ug/ml after 24 hrs by twofold serial dilution method. It is filed as functional, organism-based.
In test [17] the test system is Candida albicans. In words: Antifungal activity against Candida albicans NCIM C27 at 200 ug/ml after 72 to 96 hrs by twofold serial dilution method. It is filed as functional, organism-based.

The term MIC denotes the smallest concentration in the dilution series that meets the test's criterion for growth inhibition. As for `O=C(N/N=C1\C2CCCC1[C@H](c1ccc(F)cc1)N[C@@H]2c1ccc(F)cc1)c1ccncc1`, the MIC amounted to 50 µg/mL (≈ 112 µM) in the test with Candida albicans [1]; 50 µg/mL (≈ 112 µM) with Candida albicans [2]; 100 µg/mL (≈ 224 µM) against Aspergillus niger; 100 µg/mL (≈ 224 µM) against Pseudomonas aeruginosa [3]; 50 µg/mL (≈ 112 µM) against Bacillus subtilis [4]; 100 µg/mL (≈ 224 µM) against Escherichia coli [5]. The minimal inhibitory concentration (MIC) against Aspergillus flavus [8] is 100 µg/mL (≈ 224 µM); against Staphylococcus aureus it was 50 µg/mL (≈ 112 µM); with Candida albicans [10], 50 µg/mL (≈ 112 µM). The result in the test with Klebsiella pneumoniae [6] was inactive. Also, the Activity in test [7] turned out to be 76.63%; in test [9] it was 86.12%.

`O=C(N/N=C1\C2CCCC1[C@H](c1ccc(Cl)cc1)N[C@@H]2c1ccc(Cl)cc1)c1ccncc1`: the MIC came out at 50 µg/mL (≈ 104 µM) in the test on Candida albicans [1]; 100 µg/mL (≈ 209 µM) with Candida albicans [2]; 100 µg/mL (≈ 209 µM) in the test on Aspergillus niger; 100 µg/mL (≈ 209 µM) in the test on Pseudomonas aeruginosa [3]; 100 µg/mL (≈ 209 µM) against Bacillus subtilis [4]; 50 µg/mL (≈ 104 µM) in the test on Escherichia coli [5]. In addition, the minimal inhibitory concentration (MIC) with Klebsiella pneumoniae [12] amounted to 100 µg/mL (≈ 209 µM); against Aspergillus flavus [8], 200 µg/mL (≈ 417 µM); against Staphylococcus aureus it was 50 µg/mL (≈ 104 µM); against Candida albicans [10] it was 100 µg/mL (≈ 209 µM). In addition, in the test on Pseudomonas aeruginosa [11], the result was inactive. The Activity in test [7] is 75.61%; in test [9], 85.22%.

As to `CN[C@@H]1[C@H](O[C@H]2[C@H](O[C@H]3[C@H](O)[C@@H](O)[C@H](N=C(N)N)[C@@H](O)[C@@H]3N=C(N)N)O[C@@H](C)[C@]2(O)C=O)O[C@@H](CO)[C@H](O)[C@H]1O` [STREPTOMYCIN], the MIC in the test with Pseudomonas aeruginosa [3] amounted to 25 µg/mL (≈ 43 µM); against Bacillus subtilis [4] it was 12.5 µg/mL (≈ 21.5 µM); against Escherichia coli [5], 12.5 µg/mL (≈ 21.5 µM); in the test with Klebsiella pneumoniae [12], 50 µg/mL (≈ 86 µM); in the test with Staphylococcus aureus, 50 µg/mL (≈ 86 µM).

As to `C[C@@H]1[C@H](O)[C@@H](C)/C=C/C=C/C=C/C=C/C=C/C=C/C=C/[C@H](O[C@@H]2O[C@H](C)[C@@H](O)[C@H](N)[C@@H]2O)C[C@@H]2O[C@](O)(C[C@@H](O)C[C@@H](O)[C@H](O)CC[C@@H](O)C[C@@H](O)CC(=O)O[C@H]1C)C[C@H](O)[C@H]2C(=O)O` [AMPHOTERICIN B], the MIC amounted to 25 µg/mL (≈ 27.1 µM) against Candida albicans [1]; 25 µg/mL (≈ 27.1 µM) against Candida albicans [2]; 50 µg/mL (≈ 54.1 µM) in the test on Aspergillus niger; 50 µg/mL (≈ 54.1 µM) against Aspergillus flavus [8]; 25 µg/mL (≈ 27.1 µM) with Candida albicans [10].

Take `NNC(=O)c1ccncc1` [ISONIAZID]: the Activity in [7] and in [9] was 98.42% throughout.

`COc1cccc([C@H]2N[C@@H](c3cccc(OC)c3)C3CCCC2/C3=N\NC(=O)c2ccncc2)c1`: the MIC against Candida albicans [1] came to 200 µg/mL (≈ 425 µM); against Candida albicans [2], 200 µg/mL (≈ 425 µM); against Aspergillus niger it was 100 µg/mL (≈ 213 µM); in the test with Pseudomonas aeruginosa [3] it was 200 µg/mL (≈ 425 µM); with Bacillus subtilis [4] it was 50 µg/mL (≈ 106 µM); with Escherichia coli [5], 200 µg/mL (≈ 425 µM). Moreover, the minimum inhibitory concentration (MIC) in the test on Klebsiella pneumoniae [12] came out at 100 µg/mL (≈ 213 µM); against Aspergillus flavus [8], 100 µg/mL (≈ 213 µM); against Staphylococcus aureus, 200 µg/mL (≈ 425 µM); against Candida albicans [10] it was 100 µg/mL (≈ 213 µM). Moreover, the Activity in test [7] stood at 77.18%; in test [9] it was 87.06%.

As to `COc1ccc([C@H]2N[C@@H](c3ccc(OC)cc3)C3CCCC2/C3=N\NC(=O)c2ccncc2)cc1`, the MIC against Candida albicans [1] was 100 µg/mL (≈ 213 µM); with Candida albicans [2] it was 100 µg/mL (≈ 213 µM); with Aspergillus niger, 200 µg/mL (≈ 425 µM); in the test with Bacillus subtilis [4], 200 µg/mL (≈ 425 µM); with Escherichia coli [5] it was 100 µg/mL (≈ 213 µM); with Klebsiella pneumoniae [12] it was 200 µg/mL (≈ 425 µM). The MIC against Aspergillus flavus [8] came out at 200 µg/mL (≈ 425 µM); in the test on Staphylococcus aureus it was 100 µg/mL (≈ 213 µM); against Candida albicans [10], 200 µg/mL (≈ 425 µM). Also, the Activity in [7] turned out to be 73.07%; in test [9], 83.02%.

In the case of `O=C(N/N=C1\C2CCCC1[C@H](c1ccccc1)N[C@@H]2c1ccccc1)c1ccncc1`, the outcome in the test on Candida albicans [13], with Aspergillus flavus [14], in the test with Klebsiella pneumoniae [6], with Bacillus subtilis [15], in the test on Escherichia coli [16] and in the test with Candida albicans [17] was inactive. For the same compound, the MIC amounted to 100 µg/mL (≈ 244 µM) in the test on Candida albicans [1], 200 µg/mL (≈ 487 µM) with Aspergillus niger, 200 µg/mL (≈ 487 µM) in the test with Pseudomonas aeruginosa [3] and 100 µg/mL (≈ 244 µM) in the test with Staphylococcus aureus. Moreover, the Activity is 77.76% in [7] and 87.9% in test [9].

Take `O=C(N/N=C1\C2CCCC1[C@H](c1cccc(Cl)c1)N[C@@H]2c1cccc(Cl)c1)c1ccncc1`: the minimum inhibitory concentration (MIC) was 200 µg/mL (≈ 417 µM) in the test on Candida albicans [1]; 50 µg/mL (≈ 104 µM) against Candida albicans [2]; 100 µg/mL (≈ 209 µM) against Aspergillus niger; 100 µg/mL (≈ 209 µM) in the test on Pseudomonas aeruginosa [3]; 100 µg/mL (≈ 209 µM) in the test on Bacillus subtilis [4]; 50 µg/mL (≈ 104 µM) against Escherichia coli [5]. The minimum inhibitory concentration (MIC) against Klebsiella pneumoniae [12] turned out to be 50 µg/mL (≈ 104 µM); against Aspergillus flavus [8], 200 µg/mL (≈ 417 µM); in the test on Staphylococcus aureus, 100 µg/mL (≈ 209 µM); against Candida albicans [10], 200 µg/mL (≈ 417 µM). Further, the results for the Activity in test [7] and in [9] were 75.42% and 85.34%, respectively.

Turning to `CC1(C)S[C@@H]2[C@H](NC(=O)Cc3ccccc3)C(=O)N2[C@H]1C(=O)O` [PENICILLIN G], the minimum inhibitory concentration (MIC) in the test on Pseudomonas aeruginosa [3] is 50 µg/mL (≈ 150 µM); with Bacillus subtilis [4], 25 µg/mL (≈ 74.8 µM); in the test on Escherichia coli [5], 50 µg/mL (≈ 150 µM); with Klebsiella pneumoniae [12], 12.5 µg/mL (≈ 37.4 µM); with Staphylococcus aureus it was 12.5 µg/mL (≈ 37.4 µM).

`Cc1ccc([C@H]2N[C@@H](c3ccc(C)cc3)C3CCCC2/C3=N\NC(=O)c2ccncc2)cc1`: the MIC with Candida albicans [1] was determined as 100 µg/mL (≈ 228 µM); with Candida albicans [2], 200 µg/mL (≈ 456 µM); with Aspergillus niger it was 100 µg/mL (≈ 228 µM); with Pseudomonas aeruginosa [3], 100 µg/mL (≈ 228 µM); in the test with Bacillus subtilis [4], 200 µg/mL (≈ 456 µM); against Staphylococcus aureus it was 200 µg/mL (≈ 456 µM). For the same compound, in the test with Candida albicans [10], the minimal inhibitory concentration (MIC) turned out to be 100 µg/mL (≈ 228 µM). The outcome in the test with Aspergillus flavus [14], in the test on Klebsiella pneumoniae [6] and in the test on Escherichia coli [16] was inactive. Besides, the Activity in [7] stood at 72.03%; in test [9], 82.04%.
